Sampled rows, rich in hits. Any-hit rate of the full collection: about 4.2%.
KCNQ1 inh: inhibitors of human KCNQ1 potassium channel. P51787. CHO-K1 KCNQ1, FluxOR thallium flux fluorescence; stronger effect = higher value. B-score at 10 µM. 310,000 tested, 1.3% active;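 active = compounds whose thallium flux B-score, printed positive for inhibition, exceeds three library SD while starting fluorescence stays within three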;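 note: channel opened by potassium depolarization with thallium stimulus after 20 min compound exposure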
KCNQ1 pot: human KCNQ1 channel potentiation or activation | P51787 | CHO-K1 KCNQ1, thallium flux FluxOR fluorescence; stronger effect = higher value | B-score at 10 µM | 310,000 tested, 0.35% active;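 active = fluorescence ratio B-score, a plate-corrected score, at least three library SD, with initial intensity B-score within 5 SD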
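Assay system: stable KCNQ1 CHO-K1 line; medium: assay buffer, equal DMSO in all wells; timing: 90 min dye loading and 20 min compound exposure, both at room temperature; technique: kinetic FluxOR thallium fluorescence, 10-s 1-Hz baseline, 110-s post-stimulus read; read-out basis: B score of baseline-normalized fluorescence ratio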
hERG protect: hERG (human) protection from proarrhythmic block. Q12809. CHO-hERG, FluxOR thallium flux, dofetilide IC70 present. activation (rescue from dofetilide block), less the hit threshold, % at 10 µM. 310,000 tested, 0.51% active;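 active = activation above the mean of controls blocked by dofetilide plus 5 SD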;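 note: thallium influx through hERG after potassium depolarization seen as dye fluorescence rise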
AI-2 QS mod: Vibrio harveyi AI-2 quorum sensing modulation | activity change, % at 7.5 µM | 300,000 tested, 0.4% active | Vibrio harveyi JMH597 AI-2 luminescence/OD600 ratio, 9 h; stronger effect = lower value; strain lacks LuxN and CqsS sensors; 0 = neutral-control median; in the data active = activity change below about -75%, passing the limit was not always enough;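 note: luminescence divided by OD600 gain over 9 h not by final OD600 alone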
KCC2 mod: KCC2 (human) Cl- transport modulation; Q9H2X9; KCC2 cells, thallium flux FluoZin-2 fluorescence; B-score of Tl+ flux slope (higher = more flux/activation; lower = inhibition) at 10 µM; 190,000 tested, 2.2% active; AID 1456;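 active = thallium flux slope and its plate-corrected score both differing from the plate sample mean at a set confidence after two filtering rounds, in either direction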;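 note: slope of fluorescence scaled to starting intensity during 10 to 20 s after thallium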
Target sequence (Q9H2X9 whole entry, looked up): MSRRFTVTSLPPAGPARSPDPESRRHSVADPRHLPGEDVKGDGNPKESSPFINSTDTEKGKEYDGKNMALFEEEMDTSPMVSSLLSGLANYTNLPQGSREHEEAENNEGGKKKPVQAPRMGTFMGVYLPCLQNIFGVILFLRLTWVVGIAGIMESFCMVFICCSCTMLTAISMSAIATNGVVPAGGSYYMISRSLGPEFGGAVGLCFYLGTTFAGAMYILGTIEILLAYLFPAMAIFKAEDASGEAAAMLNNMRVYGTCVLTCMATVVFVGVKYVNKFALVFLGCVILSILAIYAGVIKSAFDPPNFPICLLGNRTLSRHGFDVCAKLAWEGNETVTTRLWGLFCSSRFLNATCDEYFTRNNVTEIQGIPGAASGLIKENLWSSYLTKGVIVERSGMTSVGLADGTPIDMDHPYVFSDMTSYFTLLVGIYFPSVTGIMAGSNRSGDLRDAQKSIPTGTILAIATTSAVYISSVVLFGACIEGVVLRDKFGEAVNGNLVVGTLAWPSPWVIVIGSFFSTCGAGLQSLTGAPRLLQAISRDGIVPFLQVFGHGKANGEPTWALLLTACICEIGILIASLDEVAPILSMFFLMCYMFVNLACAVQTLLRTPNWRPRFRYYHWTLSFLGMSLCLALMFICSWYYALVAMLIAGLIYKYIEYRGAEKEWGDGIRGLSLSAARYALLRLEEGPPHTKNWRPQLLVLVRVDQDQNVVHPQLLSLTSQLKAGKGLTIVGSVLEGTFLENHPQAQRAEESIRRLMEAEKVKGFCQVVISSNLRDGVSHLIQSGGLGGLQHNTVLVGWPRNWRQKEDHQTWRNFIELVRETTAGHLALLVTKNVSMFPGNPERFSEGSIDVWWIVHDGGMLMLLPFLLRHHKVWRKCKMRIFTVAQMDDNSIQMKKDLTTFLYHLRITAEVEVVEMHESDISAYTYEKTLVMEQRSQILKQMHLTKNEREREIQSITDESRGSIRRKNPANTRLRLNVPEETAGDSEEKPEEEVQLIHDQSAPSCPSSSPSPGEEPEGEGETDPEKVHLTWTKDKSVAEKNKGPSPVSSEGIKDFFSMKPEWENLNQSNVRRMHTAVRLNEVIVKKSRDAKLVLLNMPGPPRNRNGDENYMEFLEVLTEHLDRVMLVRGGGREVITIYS
Mot1-301 SUMO: SUMOylation pathway inhibition by Mot1-301 growth rescue; S. cerevisiae Mot1-301 growth rescue, ATP luminescence, 38.5C; percent above DMSO median, 100 means doubled; growth rescue, % at 18.8 µM; 320,000 tested, 1% active; AID 2716;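 active = every valid replicate shows activation above 250% relative to neutral control wells; inactive = the rest, any valid replicate at or below 250%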;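 note: OY570 slx delta 5 strain wells were the positive control but not used for scaling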
The depositor's hits bear a star.

Results for O=C(N/N=C/c1sc2ccccc2c1O)c1ccccc1 ?
KCNQ1 inh: inactive; KCNQ1 pot: inactive; hERG protect: -16; AI-2 QS mod: -81*; KCC2 mod: inactive; Mot1-301 SUMO: -7

What do the screens show for `CCN(C1CCS(=O)(=O)C1)S(=O)(=O)c1ccc2ccccc2c1` (stereo not drawn)?
KCNQ1 inh: inactive; KCNQ1 pot: inactive; hERG protect: -4; AI-2 QS mod: 20; Mot1-301 SUMO: 325*

What do the screens show for `COC(=O)Cc1ccc(NC(=S)NCCSc2ccc(Cl)cc2)cc1`?
KCNQ1 inh: inactive; KCNQ1 pot: inactive; hERG protect: -9; AI-2 QS mod: 36; KCC2 mod: 0.071; Mot1-301 SUMO: 18

How did COc1ccccc1C(=O)NC(=O)CSc1nc(C)cs1 do in these assays?
KCNQ1 inh: inactive; KCNQ1 pot: inactive; hERG protect: -8; AI-2 QS mod: 36; Mot1-301 SUMO: -1

Results for C/C(=N\NC(=S)NCc1ccccc1)c1ccc(Br)cc1 ?
KCNQ1 inh: inactive; KCNQ1 pot: inactive; hERG protect: -15; AI-2 QS mod: 6; KCC2 mod: 1.6; Mot1-301 SUMO: 451

Results for COc1ccc(C2=CC(=O)CC(c3ccc(OC)cc3)C2)cc1 (stereo not drawn) ?
KCNQ1 inh: inactive; KCNQ1 pot: inactive; hERG protect: -14; AI-2 QS mod: 14; KCC2 mod: -0.46; Mot1-301 SUMO: 673*

What do the screens show for `Cc1ccc(-c2csc3nnc(SCc4csc(C)n4)n23)cc1`?
KCNQ1 inh: inactive; KCNQ1 pot: inactive; hERG protect: -15; AI-2 QS mod: 27; Mot1-301 SUMO: -16

What do the screens show for `CC(=O)N1CCN(c2ccccc2NC(=O)COc2cc(C)ccc2C(C)C)CC1`?
KCNQ1 inh: 6*; KCNQ1 pot: inactive; hERG protect: -24; AI-2 QS mod: 15; Mot1-301 SUMO: 2

Results for O=C1OCc2ccc(NS(=O)(=O)c3ccc(C(F)(F)F)cc3)cc21 ?
KCNQ1 inh: inactive; KCNQ1 pot: inactive; hERG protect: -2; AI-2 QS mod: 13; KCC2 mod: -0.38; Mot1-301 SUMO: -13

What do the screens show for `N#CCCN(C(=O)COC(=O)c1cccc(S(=O)(=O)Nc2ccc([N+](=O)[O-])cc2)c1)c1ccccc1`?
KCNQ1 inh: inactive; KCNQ1 pot: inactive; hERG protect: -8; AI-2 QS mod: 21; KCC2 mod: -0.61; Mot1-301 SUMO: 444

How did CCNc1nc(Oc2ccc(F)cc2)cc(C(F)(F)F)n1 do in these assays?
KCNQ1 inh: inactive; KCNQ1 pot: inactive; hERG protect: -8; AI-2 QS mod: -4; KCC2 mod: 0.057; Mot1-301 SUMO: 943*

Results for Cc1c(C(=O)NNC(=S)Nc2ccc(S(N)(=O)=O)cc2)oc2ccccc12 ?
KCNQ1 inh: inactive; KCNQ1 pot: inactive; hERG protect: -7; AI-2 QS mod: -1; Mot1-301 SUMO: -10

Results for Cc1cc(NC(=O)CSC2=NS(=O)(=O)c3ccccc3N2)no1 ?
KCNQ1 inh: inactive; KCNQ1 pot: inactive; hERG protect: -10; AI-2 QS mod: 25; Mot1-301 SUMO: 5

What do the screens show for `CC(C)C[C@H](N)C(=O)N1CCC(C(=O)N[C@H](C(=O)NC(C)c2ccccc2)C(C)C)CC1` (stereo partly drawn)?
KCNQ1 inh: inactive; KCNQ1 pot: inactive; hERG protect: -6; AI-2 QS mod: 6; Mot1-301 SUMO: 788*

Results for C(=N\N1CCOCC1)/c1cccs1 ?
KCNQ1 inh: inactive; KCNQ1 pot: inactive; hERG protect: -6; AI-2 QS mod: 22; KCC2 mod: -0.32; Mot1-301 SUMO: -31

How did O=C(Nc1cccc(NC(=O)c2c(F)cccc2F)n1)c1c(F)cccc1F do in these assays?
KCNQ1 inh: inactive; KCNQ1 pot: 8*; hERG protect: -13; AI-2 QS mod: 25; Mot1-301 SUMO: 16

Results for CN1CC(c2ccccc2)C2(SC(=S)N(Cc3ccco3)C2=O)C12C(=O)Nc1ccccc12 (stereo not drawn) ?
KCNQ1 inh: inactive; KCNQ1 pot: inactive; hERG protect: -3; AI-2 QS mod: 16; KCC2 mod: -0.57; Mot1-301 SUMO: 40

Results for COc1cccc(CCNC(=O)CC2C(=O)NCCN2CC(C)(C)C)c1 (stereo not drawn) ?
KCNQ1 inh: inactive; KCNQ1 pot: inactive; hERG protect: -9; AI-2 QS mod: 17; Mot1-301 SUMO: 551*

What do the screens show for `COc1ccc(N2C(=O)c3ccc(C(=O)Nc4ccc(NC(C)=O)cc4)cc3C2=O)cc1`?
KCNQ1 inh: inactive; KCNQ1 pot: inactive; hERG protect: -4; AI-2 QS mod: 17; Mot1-301 SUMO: 12

What do the screens show for `Cc1ccc(C)c(S(=O)(=O)/N=C2\C=C(NS(=O)(=O)c3ccccc3)C(=O)c3ccccc32)c1`?
KCNQ1 inh: 10*; KCNQ1 pot: inactive; hERG protect: -17; AI-2 QS mod: 18; Mot1-301 SUMO: -31

How did Cc1ccc(NC2=C(Cl)C(=O)OC2OC(=O)c2ccc(C)cc2)cc1 (stereo not drawn) do in these assays?
KCNQ1 inh: inactive; KCNQ1 pot: 17*; hERG protect: -6; AI-2 QS mod: 42; KCC2 mod: -0.41; Mot1-301 SUMO: 27

Results for COC(CNC(=O)c1ccc2c(c1)ncn2C1CCCCCC1)OC ?
KCNQ1 inh: inactive; KCNQ1 pot: inactive; hERG protect: -5; AI-2 QS mod: 4; Mot1-301 SUMO: 11

How did Cc1ccc(NC(=S)N/N=C/c2c(Cl)cccc2Cl)c(C)c1 do in these assays?
KCNQ1 inh: inactive; KCNQ1 pot: inactive; hERG protect: 7.7*; AI-2 QS mod: 23; KCC2 mod: 53*; Mot1-301 SUMO: 18

How did CN1/C(=C\C=Nc2ccc3ccccc3c2)C(C)(C)c2ccccc21 do in these assays?
Mot1-301 SUMO: -21

How did CCNC(=S)N/N=C/c1ccc(F)cc1 do in these assays?
KCNQ1 inh: inactive; KCNQ1 pot: inactive; hERG protect: -12; AI-2 QS mod: 21; KCC2 mod: 1; Mot1-301 SUMO: 271

Results for CC(C(=O)NC1CCCC1)N(C(=O)c1ccc(-c2ccccc2)[nH]1)c1ccccc1F (stereo not drawn) ?
KCNQ1 inh: 6*; KCNQ1 pot: inactive; hERG protect: -19; AI-2 QS mod: 15; KCC2 mod: -1.8; Mot1-301 SUMO: -17

How did Cc1cc(C)c2c(=O)n(CC(=O)NC3CCCC3)sc2n1 do in these assays?
KCNQ1 inh: inactive; KCNQ1 pot: inactive; hERG protect: -23; AI-2 QS mod: 56; KCC2 mod: -0.57; Mot1-301 SUMO: -13

Results for CCC(C)c1ccc(NC(=O)c2c([N+](=O)[O-])cnn2CC)cc1 (stereo not drawn) ?
KCNQ1 inh: inactive; KCNQ1 pot: inactive; hERG protect: -13; AI-2 QS mod: 15; Mot1-301 SUMO: 9

Source: PubChem (several laboratories)
